# Calls of active or inactive are those of the source. The calls are words filed in the database; no cut-off is given here.
# What was measured:
# Fusarium verticillioides = assay: Antimicrobial activity against Fusarium verticillioides NRRL 25457 at 250 ug/disk by standard agar diffusion assay; format: functional, organism-based
# Aspergillus flavus = assay: Antimicrobial activity against Aspergillus flavus NRRL 6541 at 250 ug/disk by standard agar diffusion assay; format: functional, organism-based
# Bacillus subtilis = assay: Antimicrobial activity against Bacillus subtilis ATCC 6051 at 200 ug/disk by standard agar diffusion assay; format: functional; conditions: read-out: IZ
# Method in brief: (§1)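 Agar diffusion (disk) assay with 200 µg of compound applied per disk against the bacterial strain. The same panel at this loading also included Candida albicans ATCC 90029. Read-out was the zone of growth inhibition, recorded in mm.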
# Staphylococcus aureus = assay: Antimicrobial activity against Staphylococcus aureus ATCC 29213 at 200 ug/disk by standard agar diffusion assay; format: functional; conditions: read-out: IZ; method in brief: as §1
Structure (SMILES),Activity (Fusarium verticillioides),Activity (Aspergillus flavus),zone of inhibition at 200 µg/disc (Bacillus subtilis) [mm],zone of inhibition at 200 µg/disc (Staphylococcus aureus) [mm]
O=Cc1c(O)cccc1CCC(=O)O,inactive,inactive,22,–
CC(O)C(O)CC1OC(=O)c2c(O)cccc21 (centres undefined),inactive,inactive,–,–
CC1(O)C(=O)C=Cc2c1ccc(O)c2CO (centres undefined),inactive,inactive,–,–
CC(O)C(O)CC1OCc2c(O)cccc21 (mixture of isomers; 7a),inactive,inactive,–,–
CC(O)C(O)CC1OCc2c(O)cccc21 (mixture of isomers; 7b),inactive,inactive,–,–
O=C(O)CC1OCc2c(O)cccc21 (racemic),inactive,inactive,8,–
O=C(O)CC1OC(=O)c2c(O)cccc21 (racemic),inactive,inactive,–,–
COc1cc(O)c2c(c1)C(=O)[C@H]1C[C@](C)(O)[C@H](O)C[C@@H]1[C@H]2O (relative stereo),inactive,inactive,–,–
COc1cc(O)c2c(c1)C(=O)C1=C(C2=O)[C@H](O)[C@@H](O)[C@@](C)(O)[C@@H]1O [ALTERSOLANOL A],inactive,inactive,33,31
C[C@H]1O[C@@H]2O[C@H]1C=Cc1cccc(O)c12 [CLADOACETAL A],inactive,inactive,–,13
COc1cc(O)c2c(c1)C(=O)c1cc(C)c(O)cc1C2=O [MACROSPORIN],inactive,inactive,23,20

# — ChEMBL document CHEMBL1150593, “Biologically active polyketide metabolites from an undetermined fungicolous hyphomycete resembling Cladosporium” (2002)
